Results: publication PMC10746523 (iScience, 2023)
Like-named read-outs stand apart in the source and are kept apart here.

What was measured:
[1] = in ethanol, cited from earlier work
[2] = Photophysical characterization and relative fluorescence quantum yield; type: physicochemical; settings: for Quantum Yield (relative fluorescence quantum yield, ΦFrel): ethanol, standard coumarin 343, 405/475 nm
How it was run: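 Relative quantum yield in ethanol: absorbance at 405 nm and fluorescence at ex/em 405/475 nm were measured for samples and for the coumarin 343 reference (Q_r 0.63 in ethanol). The refractive-index ratio was taken as 1.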

[3] = Microplate time- and pH-dependent fluorescence response to ONOO−; settings: probe 1 μM, ONOO− 600 μM
How it was run: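 Water-soluble probe (1 μM) was treated with ONOO⁻ (600 μM) in 50 mM MES (pH 5.8) or 50 mM Tris (pH 6.8, 7.8, 8.8). Fluorescence (ex/em 405/475 nm) was read on a microplate reader over time and expressed relative to untreated samples at t = 0 min.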

[4] = Selectivity against RONS, microplate F/F0; settings: for F/F0: probe 1 μM
How it was run: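 Probe (1 μM final, from a 100 μM DMSO stock) was mixed with each RONS (estimated 600 μM) in 50 mM Tris pH 7.5 containing 600 μM EDTA. HO· was generated in situ from Fe(ClO₄)₂ plus H₂O₂ (36 mM), and ¹O₂ from NaOCl plus H₂O₂. Plate fluorescence (405/475 nm) was read at 1 and 60 min; F/F₀ = 60-min reading over t₀.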

PCLS = assay: Confocal imaging of PCLS exposed to nitrogen mustard; type: cell-based, mice; settings: 75 μM TEG-TC-ONOO–, compared to 75 μM LNPs with ∼4 μM DPPC-TC-ONOO–
[5] = Solubility, stated in words; type: physicochemical; settings: aqueous media and buffers
[6] = Determination of pKa by UV-Vis absorbance; type: physicochemical; settings: MES and Tris buffers of different pH, pH 5.2
[7] = pH dependence of fluorescence intensity; type: physicochemical; settings: 405/475 nm; 1 µM
[8] = Competitive oxidation assay with the ketone 1; settings: ketone 1 (600 μM) alone treated with ONOO− (600 μM), Tris pH 7.5
How it was run: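 Ketone-competition variant of the microplate assay in 50 mM Tris pH 7.5: ketone competitor (600 μM) with ONOO⁻ (600 μM), alone or added after the probe (1 μM) had been pre-mixed 5 min with ONOO⁻ (600 μM). Probe plus ONOO⁻ without competitor was run in parallel. Fluorescence (ex/em 405/475 nm) was followed over time.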

[9] = cited from earlier work

SMILES: O=C(O)c1cc2cc3c4c(c2oc1=O)CCCN4CCC3 [coumarin 343]
- absolute fluorescence quantum yield (ΦF) [1]: 0.63
- quantum yield of reference standard (Qr) ([1]; ref Sigma Aldrich): 0.63

SMILES: O=C(Oc1ccc(CCC(=O)C(F)(F)F)cc1)Oc1ccc2cc(-n3cc(COCCOCCOCCO)nn3)c(=O)oc2c1 [TEG-TC-ONOO^–, 3-(4-((2-(2-(2-hydroxyethoxy)ethoxy)ethoxy)methyl)-1H-1,2,3-triazol-1-yl)-2-oxo-2H-chromen-7-yl (4-(4,4,4-trifluoro-3-oxobutyl)phenyl) carbonate]
- Brightness [2]: 358
- Extinction Coefficient [2]: 4475 M⁻¹ cm⁻¹
- Max Em [2]: 472.0 nm
- Max Ex [2]: 400.0 nm
- Relative brightness [2]: 1.4
- Quantum Yield (relative fluorescence quantum yield, ΦFrel) [2]: 0.08
- fluorescence generation ([3]; pH 5.8 and 6.8): little or no fluorescence generation
- fluorescence relative to untreated sample (t = 0 min) ([3]; pH 7.8, until 30 min): up to 6.5 times
- fluorescence relative to untreated sample (t = 0 min) ([3]; pH 8.8, until 30 min): ≤ 8 times
- relative fluorescence enhancement for ONOO− compared to the other RONS [4]: ~36 fold
- fluorescence intensity stronger than background ([4]; H2O2 600 μM, 60 min): 16%
- F/F0 ([4]; H2O2 600 μM, 60 min): 1.16
- increase in fluorescence ([4]; ONOO− 600 μM, 60 min): ~570%
- F/F0 ([4]; ONOO− 600 μM, 60 min): 6.69
- increase in fluorescence ([4]; absence of a redox species, 60 min): 13%
- F/F0 ([4]; absence of a redox species, 60 min, Tris pH 7.5): 1.13
- change in fluorescence ([4]; species other than ONOO−, 600 μM, 60 min): only negligible levels of change in fluorescence
- F/F0 ([4]; ·NO 600 μM, 60 min): 1.03
- signal within PCLS exposed to NM (405 nm excitation) (PCLS): considerably weak signals
- solubility [5]: highly soluble

SMILES: O=c1oc2cc(O)ccc2cc1-n1cc(COCCOCCOCCO)nn1 [TEG-TC, 7-hydroxy-3-(4-((2-(2-(2-hydroxyethoxy)ethoxy)ethoxy)methyl)-1H-1,2,3-triazol-1-yl)-2H-chromen-2-one]
- Brightness [2]: 10305
- Extinction Coefficient [2]: 15613 M⁻¹ cm⁻¹
- Max Em [2]: 471.4 nm
- Max Ex [2]: 397.0 nm
- Relative brightness [2]: 41.1
- Quantum Yield (relative fluorescence quantum yield, ΦFrel) [2]: 0.66
- pKa [6]: 7.1 ± 0.1
- fluorescence signal intensity at pH 7.5–8.8 relative to pH 5.8 [7]: 18- to 20 fold

SMILES: O=C(CCc1ccc(O)cc1)C(F)(F)F [Compound 1, 1,1,1-trifluoro-4-(4-hydroxyphenyl)butan-2-one]
- fluorescence generation [8]: no fluorescence

SMILES: O=NOO [ONOOH, peroxynitrous acid]
- chemical half-life [9]: 0.63 s
- pKa [9]: 6.8
- biological half-life ([9]; estimated, depends on concentration of biological targets): 10–20 ms
